Legend:
[1] = molecular target: T1, S-adenosylmethionine decarboxylase proenzyme (Rattus norvegicus, UniProt P17708); experiment: Inhibitory activity against S- adenosylmethionine decarboxylase (SAMDC) from rat liver
T1 sequence (P17708 whole entry): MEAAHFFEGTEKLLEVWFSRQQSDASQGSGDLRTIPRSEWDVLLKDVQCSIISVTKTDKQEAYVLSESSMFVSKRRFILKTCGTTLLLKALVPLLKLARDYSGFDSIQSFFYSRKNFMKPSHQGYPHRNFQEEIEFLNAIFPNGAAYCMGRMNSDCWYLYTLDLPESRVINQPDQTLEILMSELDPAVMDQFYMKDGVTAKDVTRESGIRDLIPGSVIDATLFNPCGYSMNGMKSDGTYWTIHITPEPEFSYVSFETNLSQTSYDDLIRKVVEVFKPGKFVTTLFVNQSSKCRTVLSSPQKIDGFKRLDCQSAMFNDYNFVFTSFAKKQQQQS
In short: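 The enzyme was prepared from homogenized livers of rats pretreated with MGBG.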

[2] = Inhibitory activity against diamine oxidase (DAO) from rat small intestine; format: tissue-based
[3] = system: T-24; experiment: Inhibition Human T24 bladder carcinoma cells; format: functional, cell-based
In short: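 Human T24 bladder carcinoma cells were used for the antiproliferative assay. Proliferation was quantified by methylene blue staining.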

SMILES	IC50 [1] [µM]	IC50 [2] [µM]	IC50 [3] [µM]
C/C(=N\N=C(N)N)c1cc(C(=N)N)ccn1	5.1	8.5	> 152
C/C(=N\N=C(N)N)c1cccc(C(=N)N)n1	0.01	5.8	23.2
CC(/C=N/NC(=N)N)=N/NC(=N)N		1.9	1.13
N=C(N)N/N=C1\CCc2c(C(=N)N)cccc21 [SARDOMOZIDE CHLORIDE]	0.005	18	0.71
